GASC1 inh = inhibitors of human demethylase GASC-1 KDM4C; Q9H3R0; GST-KDM4C 2-372, H3K9me3 peptide, LANCE TR-FRET; inhibition, % at 12.5 µM; hit rate 0.15% among 96,000;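 active = mean replicate inhibition above about 25%, with at least 55% of replicates also reaching it, limit read from the data, passing the limit was not always enough; inconclusive = only one of those two conditions met; inactive = neither condition met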
Target sequence (Q9H3R0 2-372 limits assumed): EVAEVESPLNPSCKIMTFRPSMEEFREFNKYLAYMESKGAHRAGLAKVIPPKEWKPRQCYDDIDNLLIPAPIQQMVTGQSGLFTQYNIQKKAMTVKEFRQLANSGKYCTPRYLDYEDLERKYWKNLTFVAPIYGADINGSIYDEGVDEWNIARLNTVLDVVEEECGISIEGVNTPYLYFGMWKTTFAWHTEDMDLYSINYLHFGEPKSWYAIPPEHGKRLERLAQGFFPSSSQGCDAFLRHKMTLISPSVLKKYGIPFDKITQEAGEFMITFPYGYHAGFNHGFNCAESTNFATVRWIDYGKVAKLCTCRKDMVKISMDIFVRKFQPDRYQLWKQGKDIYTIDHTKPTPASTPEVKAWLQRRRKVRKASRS
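material = GST-tagged GASC-1 (JMJD2C) catalytic fragment, aa 2-372 | amount = enzyme final amount 10 nM | medium = HEPES buffer, pH 7.5, plus ascorbate | also added = H3K9me3 peptide substrate, Fe(II), 2-oxoglutarate | dosing = single dose | times = 30 min demethylation and 1 h detection at room temperature | detection = LANCE TR-FRET | read-out basis = Fall in 671/618 emission ratio as inhibition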
T cruzi growth-1 = inhibitors of T. cruzi proliferation; T. cruzi beta-gal in NIH3T3, GalScreen luminescence, 90 h; inhibition, % at 8.34 µM; hit rate 5.9% among 77,000;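 active = mean inhibition above about 93%, with at least 55% of replicates each passing it, limit read from the data, passing the limit was not always enough; inconclusive = only one of those two conditions holds; inactive = neither condition holds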
IDH1 R132H inh = inhibitors of human IDH1 R132H | IDH1 R132H reductase, diaphorase/resazurin fluorescence, 60 min | inhibition, % at 10 µM | hit rate 0.18% among 70,000 | AID 624101; in the data active = inhibition above about 34%; inconclusive = no clear call, values can overlap the other calls; inactive = below about 11%
Target sequence (O75874 whole entry R132H): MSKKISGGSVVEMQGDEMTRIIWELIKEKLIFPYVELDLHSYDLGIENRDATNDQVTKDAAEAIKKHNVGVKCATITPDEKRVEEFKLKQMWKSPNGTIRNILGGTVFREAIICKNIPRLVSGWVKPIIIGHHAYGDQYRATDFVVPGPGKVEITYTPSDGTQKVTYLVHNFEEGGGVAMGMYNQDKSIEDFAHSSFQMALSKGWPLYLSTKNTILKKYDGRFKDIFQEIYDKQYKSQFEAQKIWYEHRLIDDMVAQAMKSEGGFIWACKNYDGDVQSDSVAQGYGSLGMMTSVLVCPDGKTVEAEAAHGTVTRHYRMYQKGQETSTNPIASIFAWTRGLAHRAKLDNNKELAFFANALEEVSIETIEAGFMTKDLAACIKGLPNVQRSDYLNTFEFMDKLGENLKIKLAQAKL
T cruzi growth-2 = inhibitors of T. cruzi proliferation | shares compounds with T cruzi growth-1 | T. cruzi beta-gal in NIH3T3, GalScreen luminescence, 90 h | inhibition, % at 8.35 µM | hit rate 72% among 5,600;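 active = mean replicate inhibition above about 95% and at least 55% of replicates individually reaching it, limit read from the data; inconclusive = only one of the two criteria is met; inactive = neither criterion is met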
T cruzi growth-3 = inhibitors of T. cruzi proliferation | shares compounds with T cruzi growth-1 | T. cruzi beta-gal in NIH3T3, GalScreen luminescence, 90 h | hit rate 21% among 5,600 | inhibition, % at 2.09 µM;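 active = mean inhibition above about 95%, with at least 55% of replicates also reaching it, limit read from the data; inconclusive = meets just one of the two conditions; inactive = meets neither condition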
NIH3T3 tox = cytotoxicity in mouse NIH/3T3 fibroblasts. NIH/3T3 viability, CellTiter-Glo ATP luminescence, 90 h. AID 651742. shares compounds with T cruzi growth-1. hit rate 14% among 5,600. cytotoxicity (signal decrease), % at 8.35 µM;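 active = mean signal decrease across replicates above about 35% based on untreated-well scatter, with enough replicates individually passing, limit read from the data; inconclusive = no rule stated though some were filed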
NIH3T3 tox 2 = NIH/3T3 (mouse) viability loss. inhibition, % at 24.9 µM. shares compounds with T cruzi growth-1. NIH/3T3 viability, CellTiter-Glo ATP luminescence, 90 h. AID 651744. hit rate 56% among 5,600;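 active = mean loss of cell viability signal at or above a set limit, and enough replicates individually reaching it; inconclusive = meets only the mean limit or only the replicate share; inactive = meets neither condition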
Each line names hits and unclear results; the compound was inactive in the other large screens (follow-up assays come after a bar, where shown); ! = not active in a repeat. Shown is part of a subset that was picked to be rich in hits.

CN(C)CCCNc1ncnc2c1sc1nc(N3CCOCC3)c3c(c12)CCC3	none (no result: GASC1 inh, T cruzi growth-1)
C/C=C/c1ccc([C@@H]2[C@H](CO)N(C(=O)C3CC3)[C@H]2CN(CC)C(C)=O)cc1	T cruzi growth-1 100 (no result: IDH1 R132H inh) | T cruzi growth-2 inactive | T cruzi growth-3 inactive | NIH3T3 tox inactive | NIH3T3 tox 2 inactive
Cc1ccc(S(=O)(=O)NCCC(=O)Oc2ccc3c(=O)c(-c4ccc(F)cc4)coc3c2)cc1	none (no result: GASC1 inh, T cruzi growth-1)
COc1ccc(Cl)cc1NC(=O)CSc1nc2ccc(NC(=O)c3ccc(C)cc3)cc2s1	none (no result: GASC1 inh, T cruzi growth-1)
C[C@H]1CN([C@@H](C)CO)S(=O)(=O)c2ccc(C#Cc3ccccc3F)cc2O[C@H]1CN(C)C(=O)Cc1cccnc1	none
COc1cccc(S(=O)(=O)N(C)C[C@H]2OCc3ccccc3-c3ccccc3C(=O)N([C@@H](C)CO)C[C@@H]2C)c1	none
CCCC#Cc1ccc([C@H]2[C@@H](CO)N3CCCCN(S(=O)(=O)c4ccccc4C)C[C@H]23)cc1	T cruzi growth-1 108 (no result: IDH1 R132H inh) | T cruzi growth-2 103 | T cruzi growth-3 inconclusive | NIH3T3 tox 52 | NIH3T3 tox 2 103
COc1ccc(C#Cc2ccc3c(c2)[C@@H]2[C@@H](CCN2C(=O)C2CCC2)[C@H](CO)N3)cc1	none (no result: T cruzi growth-1, IDH1 R132H inh)
C[C@@H]1CN([C@@H](C)CO)S(=O)(=O)c2ccc(C#Cc3ccncc3)cc2O[C@@H]1CN(C)S(=O)(=O)c1ccc(F)cc1	T cruzi growth-1 114.3 | T cruzi growth-2 inconclusive | T cruzi growth-3 inactive | NIH3T3 tox 34.4 | NIH3T3 tox 2 43.5
Cc1ccc(S(=O)(=O)Nc2cccc3c2O[C@@H](CN(C)Cc2ccc(C(F)(F)F)cc2)[C@@H](C)CN([C@@H](C)CO)C3=O)cc1	none
CC(C)NC(=O)N1[C@@H](C#N)[C@H](c2ccc(C#CC3CCCCC3)cc2)[C@@H]1CO	T cruzi growth-1 99.6 (no result: IDH1 R132H inh) | T cruzi growth-2 105.1 | T cruzi growth-3 inactive | NIH3T3 tox inactive | NIH3T3 tox 2 62.2
COc1cc(C2C(C(=O)c3cccs3)C(=O)C(=O)N2Cc2ccco2)cc(OC)c1OC (stereo not given)	none (no result: GASC1 inh, T cruzi growth-1)
C[C@@H]1CN([C@H](C)CO)S(=O)(=O)c2ccc(-c3ccccc3)cc2O[C@@H]1CN(C)Cc1ccccn1	none
C[C@@H]1CN([C@H](C)CO)C(=O)c2cccc(NC(=O)Nc3ccc(C(F)(F)F)cc3)c2O[C@@H]1CN(C)S(=O)(=O)c1cccs1	T cruzi growth-1 93 | T cruzi growth-2 99 | T cruzi growth-3 inactive | NIH3T3 tox inactive | NIH3T3 tox 2 105
CC(=O)Nc1ccc(NC(=O)CSC2=NC(c3ccccc3)CC(=O)N2)cc1 (stereo not given)	none (no result: GASC1 inh, T cruzi growth-1)
CC(C)CC#Cc1ccc2c(c1)O[C@H](CN(C)C(=O)c1ccccc1F)[C@H](C)CN([C@@H](C)CO)S2(=O)=O	T cruzi growth-1 inconclusive
CC(C)CC#Cc1ccc2c(c1)O[C@H](CN(C)S(=O)(=O)c1ccc(F)cc1)[C@@H](C)CN([C@H](C)CO)S2(=O)=O	none (no result: T cruzi growth-1)
CN(C)C(=O)c1ccc(-c2ccc([C@@H]3[C@@H](C#N)N(C(=O)C4CC4)[C@H]3CO)cc2)cc1	T cruzi growth-1 104 (no result: IDH1 R132H inh) | T cruzi growth-2 99 | T cruzi growth-3 inconclusive | NIH3T3 tox inactive | NIH3T3 tox 2 63
C[C@@H]1CN([C@@H](C)CO)S(=O)(=O)c2ccc(-c3ccc(F)cc3)cc2O[C@H]1CN(C)C(=O)Nc1ccccc1F	none (no result: IDH1 R132H inh)
C[C@H]1CN([C@@H](C)CO)S(=O)(=O)c2ccc(Br)cc2O[C@@H]1CN(C)Cc1ccccc1	T cruzi growth-1 97! | T cruzi growth-2 100 | T cruzi growth-3 inactive | NIH3T3 tox inconclusive | NIH3T3 tox 2 107
COCC#Cc1ccc([C@H]2[C@@H](CO)N3CCCCN(S(=O)(=O)c4ccccc4C)C[C@@H]23)cc1	none (no result: IDH1 R132H inh)
C[C@H](CO)N1C[C@H](C)[C@@H](CN(C)CC2CC2)OCCCC[C@H](C)Oc2ccc(NC(=O)Nc3ccc(F)cc3)cc2C1=O	none (no result: IDH1 R132H inh)
CO[C@H](CN(C)S(=O)(=O)c1cccc(Cl)c1)[C@H](C)CN([C@@H](C)CO)S(=O)(=O)c1ccc(Cl)cc1	none
CN(C)C(=O)c1ccc(-c2ccc([C@@H]3[C@@H](CO)N(C(=O)C4CC4)[C@H]3C#N)cc2)cc1	none (no result: IDH1 R132H inh)
Cc1ccc(S(=O)(=O)Nc2ccc3c(c2)C(=O)N([C@@H](C)CO)C[C@@H](C)[C@@H](CN(C)S(=O)(=O)c2ccc(C)cc2)OCCCC[C@H](C)O3)cc1	T cruzi growth-1 99 (no result: IDH1 R132H inh) | T cruzi growth-2 110 | T cruzi growth-3 inactive | NIH3T3 tox inactive | NIH3T3 tox 2 27
CCN1[C@@H]2c3ccc(C4=CCCCC4)c(=O)n3C[C@@H]2[C@@H](CO)[C@@H]1C(=O)OC	T cruzi growth-1 97 (no result: IDH1 R132H inh) | T cruzi growth-2 inactive | T cruzi growth-3 inactive | NIH3T3 tox inactive | NIH3T3 tox 2 inactive
C[C@@H]1CCCCO[C@H](CN(C)C(=O)Nc2ccc(C(F)(F)F)cc2)[C@@H](C)CN([C@@H](C)CO)C(=O)c2cc(NC(=O)CCC(F)(F)F)ccc2O1	none
c1ccc2c(c1)n(CCN1CCOCC1)c1nc(C34CC5CC(CC(C5)C3)C4)cn21	none (no result: GASC1 inh, T cruzi growth-1)
C[C@H]1CN([C@@H](C)CO)S(=O)(=O)c2ccc(-c3cccc(F)c3)cc2O[C@H]1CN(C)S(C)(=O)=O	T cruzi growth-1 138 | T cruzi growth-2 102 | T cruzi growth-3 inactive | NIH3T3 tox inactive | NIH3T3 tox 2 52
C=CCn1c(Sc2ncnc3c2cnn3-c2ccccc2)nnc1-c1ccncc1	none (no result: GASC1 inh, T cruzi growth-1)
O=C(CN1C(=O)C2C3C=CC(C4CC34)C2C1=O)Nc1ccc(Oc2ccc(Br)cc2)cc1 (stereo not given)	none (no result: GASC1 inh, T cruzi growth-1)
Cc1ccc(S(=O)(=O)Nc2ccc3c(c2)C(=O)N([C@H](C)CO)C[C@@H](C)[C@@H](CN(C)S(=O)(=O)c2ccc(C)cc2)OCCCC[C@@H](C)O3)cc1	none (no result: IDH1 R132H inh)
C[C@@H]1CN([C@H](C)CO)S(=O)(=O)c2ccc(-c3ccc(C#N)cc3)cc2O[C@@H]1CN(C)Cc1cccc(F)c1	none (no result: T cruzi growth-1)
C[C@H](CO)N1C[C@H](C)[C@@H](CN(C)C(=O)Cc2ccccc2)Oc2cc(C#Cc3ccccc3F)ccc2S1(=O)=O	T cruzi growth-1 124 | T cruzi growth-2 inactive | T cruzi growth-3 inactive | NIH3T3 tox inactive | NIH3T3 tox 2 inactive
C[C@@H]1CN([C@@H](C)CO)S(=O)(=O)c2ccc(-c3cccc(F)c3)cc2O[C@@H]1CN(C)C	none
C[C@H](CO)N1C[C@H](C)[C@@H](CN(C)S(=O)(=O)c2ccc(F)cc2)Oc2cc(C#Cc3ccc(F)cc3)ccc2S1(=O)=O	T cruzi growth-1 107.4 | T cruzi growth-2 100.0 | T cruzi growth-3 108.6 | NIH3T3 tox inactive | NIH3T3 tox 2 64.6
O=C(C[C@@H]1C[C@H]2c3cc(NC(=O)Nc4ccc(C(F)(F)F)cc4)ccc3O[C@H]2[C@@H](CO)O1)NCc1ccccn1	none
O=C(c1ccc2c(c1)OCO2)N1CCCCN2[C@H](CO)[C@H](c3ccc(-c4ccccc4)cc3)[C@@H]2C1	none (no result: IDH1 R132H inh)
O=C(N=NC=C1C=CN(O)C=C1)c1ccccc1O	none (no result: GASC1 inh, T cruzi growth-1)
COc1ccc(S(=O)(=O)N(C)C[C@@H]2OCCCC[C@@H](C)Oc3ccc(NC(=O)Nc4ccc5c(c4)OCO5)cc3C(=O)N([C@@H](C)CO)C[C@H]2C)cc1	T cruzi growth-1 inconclusive | T cruzi growth-2 107 | T cruzi growth-3 inactive | NIH3T3 tox inactive | NIH3T3 tox 2 inactive

High-throughput results: PubChem BioAssay, Broad Institute
